Active and inactive are the calls of the source. The calls are words filed in the database; no cut-off is given here.
Experiments:
[1] = Induction of NQO1 activity in mouse Hepa-1c1c7 cells at 5 uM after 48 hrs relative to control
[2] = target: T1, CYP1A1 (Mus musculus, UniProt P30561); assay: Induction of Ah receptor in mouse Hepa-1c1c7 cells assessed as induction of CYP1A1 activity at 10 uM after 48 hrs by EROD assay relative to control; assay type: cell-based; settings: probe ethoxyresorufin (EROD), read-out: FC
T1 sequence (P30561 whole entry): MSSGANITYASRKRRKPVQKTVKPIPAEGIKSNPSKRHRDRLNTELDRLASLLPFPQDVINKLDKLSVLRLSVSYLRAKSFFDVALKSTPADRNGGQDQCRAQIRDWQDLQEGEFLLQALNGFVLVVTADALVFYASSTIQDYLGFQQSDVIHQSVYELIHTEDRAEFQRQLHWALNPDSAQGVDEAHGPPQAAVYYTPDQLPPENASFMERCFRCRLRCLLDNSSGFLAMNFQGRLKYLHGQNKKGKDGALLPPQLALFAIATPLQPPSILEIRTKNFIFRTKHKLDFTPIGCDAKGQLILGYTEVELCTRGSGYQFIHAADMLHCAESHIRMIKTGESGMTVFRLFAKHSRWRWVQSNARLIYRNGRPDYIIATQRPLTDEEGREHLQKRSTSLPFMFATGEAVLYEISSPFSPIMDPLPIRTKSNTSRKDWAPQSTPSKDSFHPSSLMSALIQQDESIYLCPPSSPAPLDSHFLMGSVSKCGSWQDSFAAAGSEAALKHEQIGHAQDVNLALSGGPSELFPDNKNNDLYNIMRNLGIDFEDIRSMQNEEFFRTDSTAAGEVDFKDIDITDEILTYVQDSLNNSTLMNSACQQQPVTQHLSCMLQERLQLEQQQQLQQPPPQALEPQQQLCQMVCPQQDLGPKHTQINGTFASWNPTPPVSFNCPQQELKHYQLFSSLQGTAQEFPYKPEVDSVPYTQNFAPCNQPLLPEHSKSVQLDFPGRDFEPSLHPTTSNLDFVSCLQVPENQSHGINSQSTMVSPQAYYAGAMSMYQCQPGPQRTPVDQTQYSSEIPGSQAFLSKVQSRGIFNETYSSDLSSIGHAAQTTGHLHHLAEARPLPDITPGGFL
Method in brief: (§1)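 Hepa1c1c7 cells at 10⁴/well grown 24 h, then given compound at one fixed concentration for 48 h. After a PBS wash, cells incubated 40 min at 37 °C with 5 µM 7-ethoxyresorufin plus 2 mM salicylamide. Resorufin fluorescence read at ex 530/em 590 nm. Fold induction = (F cells+compound − F blank)/(F control − F blank); mean ± SD, n = 3.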

[3] = Cytotoxicity against mouse Hepa-1c1c7 cells assessed as cell survival at 5 uM after 48 hrs by MTT assay; assay type: cell-based; settings: read-out: Activity
Method in brief: (§2)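 MTT (0.5 mg/ml) added for 3 h at 37 °C, formazan dissolved in DMSO and read at 590 nm. Survival (%) = (A treated − A blank)/(A untreated − A blank) × 100.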

[4] = Cytotoxicity against mouse Hepa-1c1c7 cells assessed as cell survival at 25 uM after 48 hrs by MTT assay; assay type: cell-based; settings: read-out: Activity
Method in brief: as §2

[5] = Induction of NQO1 activity in mouse Hepa-1c1c7 cells at 25 uM after 48 hrs relative to control
[6] = target: T1, CYP1A1; assay: Induction of Ah receptor in mouse Hepa-1c1c7 cells assessed as induction of CYP1A1 activity at 25 uM after 48 hrs by EROD assay relative to control; assay type: cell-based; settings: probe ethoxyresorufin (EROD), read-out: FC
Method in brief: as §1

[7] = target: NAD(P)H dehydrogenase [quinone] 1 (Homo sapiens) (UniProt P15559); assay: Induction of […] NQO1 activity in mutant mouse BPrc1 cells assessed as concentration require for 2 fold induction after 48 hrs; assay type: cell-based
Method in brief: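 Mutant Hepa1c1c7 line (Bp^rc1, defective Ah-receptor pathway) seeded at 10⁴ cells/well for 24 h, then exposed to compound for 48 h; final DMSO ≤0.5%. Cells lysed with 0.8% digitonin/2 mM EDTA. NQO1 read by menadione-driven MTT reduction (NADP, glucose-6-phosphate regenerating system, FAD, pH 7.4), stopped after 5 min with dicoumarol, A590. Activity taken relative to blank and control wells; CD = concentration doubling basal activity; mean ± SD of 3 determinations.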

[8] = Induction of NQO1 activity in mouse Hepa-1c1c7 cells at 1 uM after 48 hrs relative to control
[9] = target: T1, CYP1A1; assay: Induction of Ah receptor in mouse Hepa-1c1c7 cells assessed as induction of CYP1A1 activity at 5 uM after 48 hrs by EROD assay relative to control; assay type: cell-based; settings: probe ethoxyresorufin (EROD), read-out: FC
Method in brief: as §1

[10] = tested on: Hepa-1c1c7; assay: Induction of human NQO1 gene expression in mouse Hepa-1c1c7 cells co-transfected with pGL3-ARE at 10 to 25 uM after 24 hrs by luciferase reporter gene assay; assay type: functional, cell-based
Method in brief: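 Hepa1c1c7 cells at about 50% confluency co-transfected with pGL3-ARE firefly luciferase (human NQO1 ARE) and pRL-CMV Renilla as transfection control. After 24 h, cells exposed to compound (10 or 25 µM). Dual luciferase read-out expressed as fold over control; mean ± SD of 3 independent transfections, t-test.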

[11] = tested on: Hepa-1c1c7; assay: Induction of TrxR activity in mouse Hepa-1c1c7 cells at 10 uM after 24 hrs; assay type: cell-based
Method in brief: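 Hepa1c1c7 cells treated with compound at 10 µM for 24 h. Digitonin/EDTA lysate (25 µg) incubated 20 min at 37 °C with 85 mM HEPES pH 7.6, 0.3 mM insulin, 660 µM NADPH, 2.5 mM EDTA and 5 µM human thioredoxin. Reaction quenched with DTNB in guanidine; A412 read, minus no-thioredoxin background. Fold versus control, mean ± SEM, n = 3.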

[12] = tested on: Hepa-1c1c7; assay: Increase of Nrf2 protein level in mouse Hepa-1c1c7 cells at 10 uM for 6 hrs Western blotting relative to control; assay type: functional, cell-based
Method in brief: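 Hepa1c1c7 cells exposed to compound at 10 µM for 6 h, with MG132 (25 µM) as reference. Lysates made in digitonin/EDTA with protease inhibitors; 50 µg protein run on 15% SDS-PAGE, blotted to nitrocellulose and probed for Nrf2 with β-actin loading control. Bands quantified by densitometry against untreated control, 3 experiments, independent t-test.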

[13] = Transcriptional activation of Nrf2/ARE signaling pathway in mouse Hepa-1c1c7 cells assessed as increase in cellular GSH level at 10 uM after 24 hrs by Ellman's method; assay type: functional, cell-based
Method in brief: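 Hepa1c1c7 cells at 10⁶/plate grown 24 h, then given compound at 10 µM final for 24 h. Pellets extracted with 3% sulfosalicylic acid. Total GSH measured by DTNB recycling (0.6 mM DTNB, 0.2 mM NADPH, GSH reductase) as ΔA412 over 5 min against a GSH standard curve. Values normalized to Bradford protein from a parallel plate; mean ± SEM, n = 3.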

[14] = Upregulation of TrxR protein expression in mouse Hepa-1c1c7 cells at 10 uM after 24 hrs by Western blotting relative to control; assay type: functional, cell-based
Method in brief: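 Hepa1c1c7 cells exposed to compound at 10 µM for 24 h. Digitonin/EDTA lysates (50 µg protein) separated on 15% SDS-PAGE, blotted to nitrocellulose and probed with anti-TrxR antibody. Band intensity compared with untreated control; representative of 3 experiments.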

Sequence of NAD(P)H dehydrogenase [quinone] 1 (Homo sapiens) (P15559 whole entry): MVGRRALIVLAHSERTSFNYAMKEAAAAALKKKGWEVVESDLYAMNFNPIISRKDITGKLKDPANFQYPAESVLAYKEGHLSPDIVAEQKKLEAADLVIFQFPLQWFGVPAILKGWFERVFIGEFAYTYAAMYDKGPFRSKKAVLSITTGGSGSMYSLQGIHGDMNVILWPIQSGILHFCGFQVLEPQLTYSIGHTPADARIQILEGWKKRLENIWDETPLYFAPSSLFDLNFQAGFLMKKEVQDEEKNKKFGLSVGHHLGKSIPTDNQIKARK

Compound | fold change (FC) [1] | fold induction at 48 h, 10 µM [2] | viability at 48 h, 5 µM [3] | viability at 48 h, 25 µM [4] | fold change (FC) [5] | fold induction at 48 h, 25 µM [6] | other results
O=C1Oc2ccc(O)cc2/C1=C/c1ccc(Cl)cc1 | 2.49 | 1.04 | 90% | – | – | – | –
O=C1/C(=C/c2cccc(O)c2)Oc2cc(O)ccc21 | 1.64 | – | 112% | 106% | 2.92 | 1.08 | –
O=C1/C(=C/c2cccc(Cl)c2)Oc2cc(O)ccc21 | 2.85 | 1.05 | 111% | 98% | – | – | –
O=C1/C(=C/c2ccc(O)cc2)Oc2cc(O)cc(O)c21 | 1.23 | – | 105% | 98% | 1.95 | 1.05 | –
O=C1/C(=C/c2ccccc2Cl)Oc2cc(O)cc(O)c21 | 2.64 | 1.18 | 101% | – | – | – | –
O=c1cc(-c2ccccc2)oc2ccc3ccccc3c12 | – | – | – | – | – | – | Activity [7]: inactive
COc1cc(OC)c2c(c1)O/C(=C\c1cccc(O)c1O)C2=O | 2.53 | 0.97 | 88% | – | – | – | –
COc1cc(OC)c2c(c1)O/C(=C\c1ccc(F)cc1)C2=O | – | – | 93% | – | – | – | fold change (FC) [8]: 2.16
COc1cc(OC)c2c(c1)O/C(=C\c1ccncc1)C2=O | 1.82 | – | 101% | 110% | 4.5 | 1.73 | –
O=C1Oc2ccc(O)cc2/C1=C/c1ccccc1O | 2.43 | 1.12 | 115% | – | – | – | –
COc1ccccc1/C=C1\Oc2ccc(O)cc2C1=O | 3.1 | – | 97% | 95% | – | 1.68 | –
COc1cc(OC)c2c(c1)O/C(=C\c1cccc(F)c1)C2=O | 4.47 | – | 89% | – | – | – | fold induction at 48 h, 5 µM [9]: 1.48
O=C1/C(=C/c2cccc(Cl)c2)Oc2ccc(O)cc21 | 4.68 | 2.95 | 101% | – | – | – | –
COc1cc(OC)c2c(c1)OC(=O)/C2=C\c1ccccc1Cl | 2.12 | 0.97 | 90% | – | – | – | –
O=C1/C(=C/c2ccccc2O)Oc2ccccc21 | 1.41 | – | 110% | 102% | 1.61 | – | Activity [10]: inactive; Activity [11]: inactive; fold induction at 48 h, 5 µM [9]: 1.4
COc1cc(/C=C2\Oc3cc(O)cc(O)c3C2=O)ccc1O | 1.53 | – | 97% | 98% | 2.54 | 1.06 | –
O=C1/C(=C/c2ccccc2F)Oc2cc(O)cc(O)c21 | 2.2 | 1 | 110% | 96% | – | – | –
COc1cc(OC)c2c(c1)OC(Cc1ccccc1O)C2=O (stereo unspecified) | 1.55 | – | 102% | – | – | – | Activity [10]: inactive; Activity [11]: inactive
COc1cc(OC)c2c(c1)OC(=O)/C2=C\c1ccccc1 | 1.43 | – | 100% | 96% | 2.1 | 1.04 | –
O=C1/C(=C/c2ccccc2O)Oc2cc(O)ccc21 | 1.45 | – | 113% | 102% | 2.11 | 1.07 | –
COc1cc(OC)c2c(c1)O/C(=C\c1ccccc1F)C2=O | – | – | 66% | – | – | – | fold change (FC) [8]: 2.6
COc1cccc(/C=C2\Oc3cc(O)cc(O)c3C2=O)c1 | 2.15 | 1.13 | 112% | – | – | – | –
COc1cc(OC)c2c(c1)O/C(=C\c1cccc(O)c1)C2=O | 1.2 | – | 104% | 100% | 2.07 | 1.16 | –
COc1cc(OC)c2c(c1)O/C(=C\c1cccc(Cl)c1)C2=O | 3.98 | – | 103% | – | – | – | fold induction at 48 h, 5 µM [9]: 1.18
O=C1/C(=C/c2ccc(Cl)cc2)Oc2cc(O)ccc21 [6-HYDROXY-4'-CHLORO AURONE] | 1.51 | – | 120% | – | 2.55 | 1.24 | –
COc1cc(OC)c2c(c1)O/C(=C\c1ccccc1O)C2=O | 5.28 | 1.87 | 102% | – | – | – | Activity [12]: Active; Activity [13]: Active; Activity [10]: Active; Activity [14]: Active
COc1cc(OC)c2c(c1)O/C(=C\c1ccccn1)C2=O | 2.26 | 0.98 | 92% | – | – | – | –
COc1cc(OC)c2c(c1)O/C(=C\c1ccccc1Cl)C2=O | 5.6 | – | 105% | – | – | – | fold induction at 48 h, 5 µM [9]: 1.55
O=C1/C(=C/c2ccccc2O)Oc2ccc(O)cc21 | 2.65 | 2.01 | 99% | 104% | – | – | –
COc1cc(OC)c2c(c1)OC(=O)/C2=C\c1ccccc1OC | 1.79 | – | 118% | 107% | 3.57 | 1.03 | –

Source: ChEMBL document CHEMBL1177857, “Functionalized aurones as inducers of NAD(P)H:quinone oxidoreductase 1 that activate AhR/XRE and Nrf2/ARE signaling pathways: synthesis, evaluation and SAR” (Eur J Med Chem, 2010)
